Test results reported in ChEMBL document CHEMBL4393712, “Discovery of chalcone-modified estradiol analogs as antitumour agents that Inhibit tumour angiogenesis and epithelial to mesenchymal transition” (Eur J Med Chem, 2019).
Active and inactive are the calls of the source. The rule behind the calls is not given here.

Columns and labels:
[1] = Hepatotoxicity in nude mouse xenografted with human MCF7 cells assessed as increase in serum alanine transaminase level at 45 mg/kg/day, ip administered for 21 days by biochemical automatic analyzer; assay type: toxicity, organism-based; details: in vivo, 504 h
[2] = Hepatotoxicity in nude mouse xenografted with human MCF7 cells assessed as increase in serum alkaline phosphatase level at 45 mg/kg/day, ip administered for 21 days by biochemical automatic analyzer; assay type: toxicity, organism-based; details: in vivo, 504 h
ECa-109 cell line = experiment: Antitumour activity against human EC109 cells assessed as cell growth inhibition measured after 72 hrs by SRB assay; assay type: functional, cell-based; details: ECa-109, 72 h
Method in brief: (§1)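 Exponentially growing cells trypsinized, seeded at 5 × 10^4 cells/mL in 96-well plates, cultured overnight, then exposed to compounds for 72 h. Cells fixed with 10% TCA 1 h, stained with SRB 15 min, dye dissolved in Tris-HCl, absorbance read; 50% growth-inhibitory concentration calculated.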

[3] = Hepatotoxicity in nude mouse xenografted with human MCF7 cells assessed as increase in serum aspartate transaminase level at 45 mg/kg/day, ip administered for 21 days by automatic biochemical analyzer; assay type: toxicity, organism-based; details: in vivo, 504 h
MGC-803 [4] = experiment: Cytotoxicity against human MGC803 cells assessed as reduction in cell viability measured after 48 to 72 hrs by MTT assay; assay type: cell-based
Method in brief: (§2)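 Cells seeded at 3 × 10^3 per well in 96-well plates, incubated overnight, then given fresh medium with a range of drug concentrations for 48 h or 72 h. MTT added (final 500 µg/mL) for 4 h, formazan dissolved in DMSO, absorbance at 570 nm; IC50 derived. Mean ± SD of 3 independent tests.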

PC-3 = experiment: Cytotoxicity against human PC3 cells assessed as reduction in cell viability measured after 48 to 72 hrs by MTT assay; assay type: cell-based; method in brief: as §2
A549 = experiment: Antitumour activity against human A549 cells assessed as cell growth inhibition measured after 72 hrs by SRB assay; assay type: functional, cell-based; details: A549, 72 h; method in brief: as §1
SMMC-7721 = experiment: Antitumour activity against human SMMC7721 cells assessed as cell growth inhibition measured after 72 hrs by SRB assay; assay type: functional, cell-based; details: SMMC-7721, 72 h; method in brief: as §1
GES1 = experiment: Cytotoxicity against human GES-1 cells assessed as reduction in cell viability measured after 48 to 72 hrs by MTT assay; assay type: cell-based; method in brief: as §2
MGC-803 [5] = experiment: Antitumour activity against human MGC803 cells assessed as cell growth inhibition measured after 72 hrs by SRB assay; assay type: functional, cell-based; details: MGC-803, 72 h; method in brief: as §1
[6] = Toxicity in nude mouse xenografted with human MCF7 cells assessed as decrease in body weight at 45 mg/kg/day, ip administered for 21 days; assay type: organism-based; details: in vivo, 504 h
Method in brief: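 Nude mice (male/female, 4–6 weeks) injected subcutaneously in right forelimb with 5 × 10^7 MCF-7 cells in 200 µL saline; at mean tumour 100 mm3 randomized (n = 5/group): saline 0.2 mL/day, 22.5 or 45 mg/kg/day ip for 21 days. Body weight and tumour volume (length × width²/2) every other day; tumours weighed at day 21.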

B16 = experiment: Antitumour activity against mouse B16 cells assessed as cell growth inhibition measured after 72 hrs by SRB assay; assay type: functional, cell-based; details: B16, 72 h; method in brief: as §1
[7] = Toxicity in nude mouse xenografted with human MCF7 cells assessed as liver edema at 45 mg/kg/day, ip administered for 21 days by HE staining analysis; assay type: organism-based; details: in vivo, 504 h
HUVEC = experiment: Cytotoxicity against HUVEC assessed as reduction in cell viability measured after 48 to 72 hrs by MTT assay; assay type: cell-based; details: human; method in brief: as §2
SK-N-SH = experiment: Antitumour activity against human SK-N-SH cells assessed as cell growth inhibition measured after 72 hrs by SRB assay; assay type: functional, cell-based; method in brief: as §1
Chorioallantoic membrane = experiment: Antiangiogenic activity in chicken chorioallantoic membrane assessed as reduction in neovascularization at 50 ug/ml measured after 72 hrs by CAM assay; assay type: functional; details: Gallus gallus
Method in brief: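 Fertilized chicken eggs incubated 6 days at 37 °C; shell windowed and CAM treated (compounds and controls at […] as printed; saline vehicle control). Eggs re-incubated humidified; membranes fixed and harvested after 72 h. Angiogenesis scored by counting blood vessels and imaging neovascular zones; ten eggs per group.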

Q: With COc1cc2c(cc1O)CC[C@@H]1[C@@H]2CC[C@]2(C)[C@@H](O)CC[C@@H]12 [2-METHOXYESTRADIOL] as the compound, how does the Activity [1] read?
A: Toxic

Q: What about the Activity [2] of the same compound?
A: Toxic

Q: What about the IC50 (ECa-109 cell line) of the same compound?
A: 4.1 µM

Q: And the Activity [3]?
A: Toxic

Q: And the Activity (MGC-803 [4])?
A: Toxic

Q: And the Activity (PC-3)?
A: Toxic

Q: What about the IC50 (A549) of the same compound?
A: 1.1 µM

Q: And the IC50 (SMMC-7721)?
A: 8.4 µM

Q: What about the Activity (GES1) of the same compound?
A: Toxic

Q: What about the IC50 (MGC-803 [5]) of the same compound?
A: 4 µM

Q: What about the Activity [6] of the same compound?
A: Toxic

Q: What about the IC50 (B16) of the same compound?
A: 3.4 µM

Q: And the Activity [7]?
A: Toxic

Q: And the Activity (HUVEC)?
A: Toxic

Q: And the IC50 (SK-N-SH)?
A: 1.6 µM

Q: And the inhibition (Chorioallantoic membrane)?
A: Active
